17 molecules from ChEMBL document CHEMBL1131023, “Identification of a dihydropyridine as a potent alpha1a adrenoceptor-selective antagonist that inhibits phenylephrine-induced contraction of the human prostate” (J Med Chem, 1998) can be followed below.

Broadly, the Ki is a measure of affinity in units of concentration, obtained from inhibition or displacement. High values mean weaker binding, low ones tighter binding.

The target in test [1] is T1, Alpha-1D adrenergic receptor (Homo sapiens, UniProt P25100).
T1 sequence (P25100 whole entry): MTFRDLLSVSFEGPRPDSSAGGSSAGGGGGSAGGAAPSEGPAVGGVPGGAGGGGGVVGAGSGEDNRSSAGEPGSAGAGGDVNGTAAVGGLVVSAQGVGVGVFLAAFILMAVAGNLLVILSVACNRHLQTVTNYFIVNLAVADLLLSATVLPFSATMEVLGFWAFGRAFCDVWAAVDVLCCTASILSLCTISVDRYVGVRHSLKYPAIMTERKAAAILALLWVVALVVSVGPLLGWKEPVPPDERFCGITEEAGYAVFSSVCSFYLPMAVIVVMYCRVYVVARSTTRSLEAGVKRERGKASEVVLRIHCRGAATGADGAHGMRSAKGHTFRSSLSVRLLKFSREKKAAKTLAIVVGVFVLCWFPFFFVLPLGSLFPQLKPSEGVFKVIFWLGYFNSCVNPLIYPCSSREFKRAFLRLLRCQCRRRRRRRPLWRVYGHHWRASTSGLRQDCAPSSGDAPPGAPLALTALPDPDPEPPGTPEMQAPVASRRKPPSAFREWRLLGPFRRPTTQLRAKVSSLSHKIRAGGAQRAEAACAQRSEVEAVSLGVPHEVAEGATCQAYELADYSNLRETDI
Put plainly: Binding affinity determined by displacement of [3H]prazosin from alpha-1D adrenergic receptor. Put shortly: (§1)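 Radioligand displacement binding at the cloned receptor, incubated for 30 min.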

The target of test [2] is T2, Alpha-1A adrenergic receptor (Homo sapiens, UniProt P35348).
T2 sequence (P35348 whole entry): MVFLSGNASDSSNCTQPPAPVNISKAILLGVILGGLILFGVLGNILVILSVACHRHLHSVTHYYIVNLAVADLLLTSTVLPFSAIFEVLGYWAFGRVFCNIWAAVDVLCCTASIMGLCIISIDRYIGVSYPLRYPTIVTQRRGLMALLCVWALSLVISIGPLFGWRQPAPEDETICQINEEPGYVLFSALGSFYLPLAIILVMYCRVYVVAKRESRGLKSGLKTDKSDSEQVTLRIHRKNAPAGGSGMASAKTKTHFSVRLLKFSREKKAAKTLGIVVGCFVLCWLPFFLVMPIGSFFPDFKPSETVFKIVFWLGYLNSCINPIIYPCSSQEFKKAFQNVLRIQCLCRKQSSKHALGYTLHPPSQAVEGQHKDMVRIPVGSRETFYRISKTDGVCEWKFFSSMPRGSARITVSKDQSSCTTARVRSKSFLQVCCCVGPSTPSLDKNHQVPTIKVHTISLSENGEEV
Put plainly: Binding affinity determined by displacement of [3H]prazosin from alpha-1A adrenergic receptor. A general note: In a radioligand displacement assay an active substance lowers the binding of a labelled ligand.

Test [3] addresses T3, Alpha-1B adrenergic receptor (Homo sapiens, UniProt P35368).
T3 sequence (P35368 whole entry): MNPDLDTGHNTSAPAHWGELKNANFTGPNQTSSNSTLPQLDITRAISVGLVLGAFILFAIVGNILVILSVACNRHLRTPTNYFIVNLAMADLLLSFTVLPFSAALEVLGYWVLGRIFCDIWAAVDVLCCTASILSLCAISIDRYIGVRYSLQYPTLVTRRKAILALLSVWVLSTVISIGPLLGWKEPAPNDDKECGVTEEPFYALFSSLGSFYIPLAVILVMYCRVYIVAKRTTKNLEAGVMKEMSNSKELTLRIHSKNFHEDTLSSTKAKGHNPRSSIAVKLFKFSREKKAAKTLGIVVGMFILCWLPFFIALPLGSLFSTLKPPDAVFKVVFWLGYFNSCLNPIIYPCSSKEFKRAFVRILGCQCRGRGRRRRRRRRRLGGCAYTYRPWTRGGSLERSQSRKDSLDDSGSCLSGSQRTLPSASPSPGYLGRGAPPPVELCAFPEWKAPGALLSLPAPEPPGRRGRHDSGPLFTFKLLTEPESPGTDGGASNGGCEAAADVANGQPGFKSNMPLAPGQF
Put plainly: Binding affinity determined by displacement of [3H]prazosin from alpha-1B adrenergic receptor.

In test [4] the target is T4, Alpha-2A adrenergic receptor (Homo sapiens, UniProt P08913).
T4 sequence (P08913 whole entry): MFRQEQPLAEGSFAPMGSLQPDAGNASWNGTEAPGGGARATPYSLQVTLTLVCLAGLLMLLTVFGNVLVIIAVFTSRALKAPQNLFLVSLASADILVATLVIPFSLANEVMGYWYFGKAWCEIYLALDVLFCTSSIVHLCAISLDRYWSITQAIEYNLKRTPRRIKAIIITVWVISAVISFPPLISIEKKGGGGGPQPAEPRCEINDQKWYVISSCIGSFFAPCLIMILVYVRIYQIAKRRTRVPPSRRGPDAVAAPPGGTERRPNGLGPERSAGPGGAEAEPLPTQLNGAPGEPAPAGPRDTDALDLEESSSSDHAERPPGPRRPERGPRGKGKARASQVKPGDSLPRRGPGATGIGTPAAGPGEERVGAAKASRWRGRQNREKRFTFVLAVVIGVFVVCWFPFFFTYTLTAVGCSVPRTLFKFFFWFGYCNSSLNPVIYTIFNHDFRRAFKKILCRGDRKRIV
Put plainly: Binding affinity determined by displacement of [3H]rauwolscine from alpha-2A adrenergic receptor. Summed up:
as §1

For test [5], the target named is T5, Alpha-2C adrenergic receptor (Homo sapiens, UniProt P18825).
T5 sequence (P18825 whole entry): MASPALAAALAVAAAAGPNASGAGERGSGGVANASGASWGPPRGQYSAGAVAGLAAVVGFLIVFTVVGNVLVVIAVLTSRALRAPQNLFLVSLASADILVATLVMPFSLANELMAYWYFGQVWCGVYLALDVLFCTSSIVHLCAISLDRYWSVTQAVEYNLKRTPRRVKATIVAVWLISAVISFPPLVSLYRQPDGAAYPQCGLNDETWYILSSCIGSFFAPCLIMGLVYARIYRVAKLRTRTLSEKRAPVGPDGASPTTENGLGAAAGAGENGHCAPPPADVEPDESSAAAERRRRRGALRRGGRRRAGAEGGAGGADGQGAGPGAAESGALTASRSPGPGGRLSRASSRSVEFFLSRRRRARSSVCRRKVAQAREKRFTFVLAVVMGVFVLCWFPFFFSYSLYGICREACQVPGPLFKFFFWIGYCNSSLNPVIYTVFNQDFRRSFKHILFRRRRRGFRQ
Put plainly: Binding affinity assayed by displacement of [3H]rauwolscine from human alpha-2C adrenergic receptor. Put shortly: as §1

Test [6] addresses T6, Alpha-2B adrenergic receptor (Homo sapiens, UniProt P18089).
T6 sequence (P18089 whole entry): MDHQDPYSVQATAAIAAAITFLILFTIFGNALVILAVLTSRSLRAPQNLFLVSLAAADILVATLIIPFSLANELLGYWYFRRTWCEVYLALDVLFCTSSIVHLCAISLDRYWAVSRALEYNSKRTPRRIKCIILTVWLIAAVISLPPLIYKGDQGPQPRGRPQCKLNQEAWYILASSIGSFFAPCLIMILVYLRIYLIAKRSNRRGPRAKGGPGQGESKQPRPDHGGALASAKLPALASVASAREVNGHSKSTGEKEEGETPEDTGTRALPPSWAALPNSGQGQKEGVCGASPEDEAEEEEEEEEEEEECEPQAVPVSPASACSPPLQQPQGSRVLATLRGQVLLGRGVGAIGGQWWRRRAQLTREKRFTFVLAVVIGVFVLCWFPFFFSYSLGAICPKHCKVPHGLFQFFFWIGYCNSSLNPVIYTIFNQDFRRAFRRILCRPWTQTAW
Put plainly: Binding affinity determined by displacement of [3H]rauwolscine from alpha-2B adrenergic receptor.

Test [7] concerns the target Voltage-gated L-type calcium channel (Rattus norvegicus, UniProt P22002+Q02485+P27732). Put plainly: Binding affinity at the L-type [Ca2+] channel from rat brain homogenate by [3H]nitrendipine displacement. The test is classed as tissue-based.

The structures appear in SMILES notation. Bounds are passed on as bounds.

For `CC(C)C1=C(C(N)=O)C(c2ccc([N+](=O)[O-])cc2)C(C(=O)NCCCN2CCC(c3ccccc3)(c3ccccc3)CC2)=C(C(C)C)N1` (stereo not given), the inhibition constant (Ki) in test [1] is 347 nM; in test [2], 53.7 nM.
For the molecule `CNC(=O)C1=C(C)NC(C)=C(C(=O)NCCCN2CCC(c3ccccc3)(c3ccccc3)CC2)C1c1ccc2c(c1)OCO2` (stereo not given), the Ki in test [3] is 1780 nM; in test [4] it was 2090 nM; in test [5], 1020 nM; in test [6] it was 575 nM; in test [2] it was 16.2 nM.
On to `CO/C(O)=C1\C(C)=NC(C)=C(C(=O)NCCCN2CCC(c3ccccc3)CC2)C1c1ccc([N+](=O)[O-])cc1` (stereo not given), for which the inhibitory constant (Ki) was 13.5 nM in test [3]; 275 nM in test [4]; 81.3 nM in test [5]; 66.1 nM in test [1]; 219 nM in test [6]; 0.229 nM in test [2]. In addition, the “Log Ki” value in test [7] is listed as less than -6.
Turning to `CO/C(O)=C1\C(C)=NC(C)=C(C(=O)NCCCN2CCC(c3ccccc3)(c3ccccc3)CC2)C1c1ccc([N+](=O)[O-])c(OC)c1` (stereo not given), the Ki in test [3] is 162 nM; in test [4], 631 nM; in test [5], 398 nM; in test [1], 316 nM; in test [6], 575 nM; in test [2] it was 1.48 nM. Besides, the “Log Ki” value in test [7] is on record as less than -6.
As for `CC1=C(C(=O)NCCCN2CCC(c3ccccc3)(c3ccccc3)CC2)C(c2ccc([N+](=O)[O-])cc2)C(C(=O)N(C)C)=C(C)N1` (stereo not given), in test [7], the “Log Ki” value is less than -6.
As for `CO/C(O)=C1\C(C)=NC(C)=C(C(=O)NCCCN2CCC(c3ccccc3)CC2)C1c1ccc(Cl)c([N+](=O)[O-])c1` (stereo not given), the Ki in test [3] was 41.7 nM; in test [4], 110 nM; in test [5] it was 47.9 nM; in test [1] it was 126 nM; in test [6] it was 91.2 nM; in test [2], 0.525 nM. Moreover, in test [7], the “Log Ki” value is less than -6.
For `CC1=C(C(N)=O)C(c2ccc([N+](=O)[O-])cc2)C(C(=O)NCCCN2CCC(c3ccccc3)(c3ccccc3)CC2)=C(C)N1` (single isomer, unassigned; (-)), the inhibition constant Ki in test [1] is 224 nM; in test [6], 282 nM.
Regarding `CC1=C(C(N)=O)C(c2ccc([N+](=O)[O-])cc2)C(C(=O)NCCCN2CCC(c3ccccc3)(c3ccccc3)CC2)=C(C)N1` (stereo in doubt; 19), the “Log Ki” value in test [7] is recorded as less than -6.
As for `CC1=C(C(=O)O)C(c2ccc3c(c2)OCO3)C(C(=O)NCCCN2CCC(c3ccccc3)(c3ccccc3)CC2)=C(C)N1` (stereo not given), the inhibition constant Ki in test [3] is 977 nM; in test [4], 1170 nM; in test [5], 776 nM; in test [1], 1740 nM; in test [6] it was 200 nM; in test [2] it was 316 nM.
As to `CC(=O)C1=C(C)NC(C)=C(C(=O)NCCCN2CCC(c3ccccc3)(c3ccccc3)CC2)C1c1ccc([N+](=O)[O-])cc1` (stereo not given), the “Log Ki” value in test [7] is listed as less than -6.
On to `CO/C(O)=C1\C(C)=NC(C)=C(C(=O)NCCCN2CCC(c3ccccc3)(c3ccccc3)CC2)C1c1ccc(Cl)c(Cl)c1` (stereo not given), for which the Ki in test [3] was 115 nM; in test [4] it was 912 nM; in test [5], 158 nM; in test [1], 324 nM; in test [6], 1260 nM; in test [2], 1.86 nM. Moreover, the “Log Ki” value in test [7] was less than -6.
For `CC1=C(C(N)=O)C(c2ccc3c(c2)OCO3)C(C(=O)NCCCN2CCC(c3ccccc3)(c3ccccc3)CC2)=C(C)N1` (stereo not given), the Ki in test [3] is 1170 nM; in test [4], 501 nM; in test [5] it was 724 nM; in test [1], 1150 nM; in test [6] it was 204 nM; in test [2], 8.71 nM. In addition, the “Log Ki” value in test [7] is less than -6.
On to `CC1=C(C(N)=O)C(c2ccc([N+](=O)[O-])cc2)C(C(=O)NCCCN2CCC(c3ccccc3)(c3ccccc3)CC2)=C(C)N1` (single isomer, unassigned; (+)), for which the values for the inhibitory constant (Ki) in test [1] and in test [6] were 398 nM and 407 nM, respectively.
Regarding `CO/C(O)=C1\C(C)=NC(C)=C(C(=O)NCCCN2CCC(c3ccccc3)(c3ccccc3)CC2)C1c1ccc(C)cc1` (stereo not given), the inhibitory constant (Ki) in test [3] is 269 nM; in test [4], 1290 nM; in test [5], 417 nM; in test [1] it was 316 nM; in test [6], 912 nM; in test [2], 1.38 nM. Further, the “Log Ki” value in test [7] is reported as less than -6.
Take `CO/C(O)=C1\C(C)=NC(C)=C(C(=O)NCCCN2CCC(c3ccccc3)(c3ccccc3)CC2)C1c1ccc(C#N)cc1` (stereo not given): the Ki is 151 nM in test [3]; 759 nM in test [4]; 871 nM in test [5]; 380 nM in test [1]; 1260 nM in test [6]; 1.82 nM in test [2]. The “Log Ki” value in test [7] is less than -6.
As for `CCC1=C(C(N)=O)C(c2ccc([N+](=O)[O-])cc2)C(C(=O)NCCCN2CCC(c3ccccc3)(c3ccccc3)CC2)=C(CC)N1` (stereo not given), the affinity in test [4], expressed as Ki, was 355 nM.
On to `CNC(=O)C1=C(C)NC(C)=C(C(=O)NCCCN2CCC(c3ccccc3)(c3ccccc3)CC2)C1c1ccc([N+](=O)[O-])cc1` (stereo not given), for which the Ki is 490 nM in test [3], 759 nM in test [1], 933 nM in test [6] and 4.47 nM in test [2]. Further, the “Log Ki” value in test [7] was less than -6.
